From ChEMBL document CHEMBL3864151, “Discovery of imidazopyridazines as potent Pim-1/2 kinase inhibitors” (Bioorg Med Chem Lett, 2016)
Converted amounts (≈) assume the structure as drawn. The source made the active and inactive calls. The rule behind the calls is not given here.

Legend:
[1] = Intrinsic clearance in rat liver microsomes at 1 uM after 30 mins by LC-MS HRMS analysis; type: ADME; conditions: read-out: CLH
[2] = Intrinsic clearance in human liver microsomes at 1 uM after 30 mins by LC-MS HRMS analysis; type: ADME; conditions: read-out: CLH
[3] = Clearance in Sprague-Dawley rat at 2 mg/kg, iv; type: ADME, organism-based; conditions: in vivo
In short: (§1)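 Male Sprague Dawley rats, 3 animals per dosing route, mean values. iv dose 2 mg/kg as a solution in DMSO; po dose 5 mg/kg in 1% Tween 80, 2% HPMC, 97% water/methanesulfonic acid pH 2.2.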

[4] = Volume of distribution at steady state in Sprague-Dawley rat at 2 mg/kg, iv; type: ADME, organism-based; conditions: in vivo, read-out: Vdss; in short: as §1
[5] = AUC (0 to infinity) in Sprague-Dawley rat at 5 mg/kg, po; type: ADME, organism-based; design: dose 5 mg/kg, route oral, time infinity; conditions: in vivo; in short: as §1
[6] = target: Voltage-gated inwardly rectifying potassium channel KCNH2 (Homo sapiens, UniProt Q12809); assay: Inhibition of radiolabeled dofetilide binding to human ERG expressed in HEK293 cells
[7] = Aqueous solubility in 0.01N HCl after 48 to 72 hrs by HPLC analysis; type: physicochemical
In short: (§2)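 Aqueous solubility determined in 0.01N HCl, PBS (pH 7.4) and FaSIF (pH 6.8).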

[8] = Aqueous solubility in pH 7.4 PBS after 48 to 72 hrs by HPLC analysis; type: physicochemical; in short: as §2
[9] = Aqueous solubility in pH 6.8 FsSIF after 48 to 72 hrs by HPLC analysis; type: physicochemical; in short: as §2
[10] = target: Casein kinase II subunit alpha (Homo sapiens) (UniProt P68400); assay: Competitive binding affinity to full length wild type human CSNK2A1 expressed in mammalian expression system at 10 uM by kinomescan method relative to control
In short: (§3)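 DiscoveRX scanMAX kinase panel of protein and lipid kinases and common mutants; competitive binding of compound at 10 µM expressed as percentage of control (POC).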

Homo sapiens = species on record: Homo sapiens; assay: Competitive binding affinity to wild type human DYRK at 10 uM by kinomescan method relative to control; in short: as §3
[11] = target: Mitogen-activated protein kinase 15 (Homo sapiens) (UniProt Q8TD08); assay: Competitive binding affinity to partial length wild type human ERK8 expressed in bacterial expression system at 10 uM by kinomescan method relative to control; in short: as §3
[12] = target: Glycogen synthase kinase-3 alpha (Homo sapiens) (UniProt P49840); assay: Competitive binding affinity to full length wild type human GSK3A expressed in bacterial expression system at 10 uM by kinomescan method relative to control; in short: as §3
[13] = target: Homeodomain-interacting protein kinase 2 (Homo sapiens) (UniProt Q9H2X6); assay: Competitive binding affinity to partial length wild type human HIPK2 expressed in mammalian expression system at 10 uM by kinomescan method relative to control; in short: as §3
[14] = target: Homeodomain-interacting protein kinase 3 (Homo sapiens) (UniProt Q9H422); assay: Competitive binding affinity to partial length wild type human HIPK3 expressed in mammalian expression system at 10 uM by kinomescan method relative to control; in short: as §3
[15] = target: Phosphatidylinositol 4-phosphate 5-kinase type-1 gamma (Homo sapiens) (UniProt O60331); assay: Competitive binding affinity to partial length wild type human PIP5K1C expressed in mammalian expression system at 10 uM by kinomescan method relative to control; in short: as §3
[16] = target: Serine/threonine-protein kinase TAO1 (Homo sapiens) (UniProt Q7L7X3); assay: Competitive binding affinity to partial length wild type human TAOK1 expressed in mammalian expression system at 10 uM by kinomescan method relative to control; in short: as §3
[17] = target: Serine/threonine-protein kinase TAO2 (Homo sapiens) (UniProt Q9UL54); assay: Competitive binding affinity to partial length wild type human TAOK2 expressed in mammalian expression system at 10 uM by kinomescan method relative to control; in short: as §3
[18] = target: Serine/threonine-protein kinase TAO3 (Homo sapiens) (UniProt Q9H2K8); assay: Competitive binding affinity to partial length wild type human TAOK3 expressed in mammalian expression system at 10 uM by kinomescan method relative to control; in short: as §3
[19] = target: Serine/threonine-protein kinase VRK2 (Homo sapiens) (UniProt Q86Y07); assay: Competitive binding affinity to partial length wild type human VRK2 expressed in mammalian expression system at 10 uM by kinomescan method relative to control; in short: as §3
[20] = Antiproliferative activity against human KMS11 cells after 72 hrs by CellTiter-Glo assay; type: functional, cell-based; conditions: KMS-11, 72 h
[21] = Antiproliferative activity against human KARPAS620 cells after 72 hrs by CellTiter-Glo assay; type: functional, cell-based; conditions: Karpas-620, 72 h
[22] = Antiproliferative activity against human SKMM-2 cells after 72 hrs by CellTiter-Glo assay; type: functional, cell-based; conditions: SK-MM-2, 72 h
[23] = Antiproliferative activity against human L363 cells after 72 hrs by CellTiter-Glo assay; type: functional, cell-based; conditions: L-363, 72 h
[24] = Antiproliferative activity against human MOLP2 cells after 72 hrs by CellTiter-Glo assay; type: functional, cell-based; conditions: MOLP-2, 72 h
[25] = Antiproliferative activity against human NCI-H929 cells after 72 hrs by CellTiter-Glo assay; type: functional, cell-based; conditions: NCI-H929, 72 h
[26] = Antiproliferative activity against human MM1S cells after 72 hrs by CellTiter-Glo assay; type: functional, cell-based; conditions: MM1.S
[27] = Antiproliferative activity against human JJN-3 cells after 72 hrs by CellTiter-Glo assay; type: functional, cell-based; conditions: JJN-3, 72 h
[28] = Antiproliferative activity against human KMS26 cells after 72 hrs by CellTiter-Glo assay; type: functional, cell-based; conditions: KMS-26, 72 h
[29] = Antiproliferative activity against human MM1R cells after 72 hrs by CellTiter-Glo assay; type: functional, cell-based; conditions: MM.1R
[30] = Antiproliferative activity against human KMM1 cells after 72 hrs by CellTiter-Glo assay; type: functional, cell-based; conditions: KMM-1, 72 h
[31] = Antiproliferative activity against PTEN-deficient human OPM2 cells after 72 hrs by CellTiter-Glo assay; type: functional, cell-based; conditions: OPM-2, 72 h
[32] = Inhibition of Pim signaling in human KMS-12-BM cells assessed as upregulation of Pim1 expression at […] after 4 to 72 hrs by Western blot method; type: cell-based
[33] = Inhibition of Pim signaling in human KMS-12-BM cells assessed as upregulation of Pim2 expression at […] after 4 to 72 hrs by Western blot method; type: cell-based
[34] = Inhibition of Pim signaling in human KMS-12-BM cells assessed as upregulation of Pim3 expression at […] after 4 to 72 hrs by Western blot method; type: cell-based
KMS-12-BM [35] = assay: Induction of apoptosis in human KMS-12-BM cells assessed as increase in cleaved-PARP levels at […] after 4 to 72 hrs by Western blot method; type: functional, cell-based
KMS-12-BM [36] = assay: Induction of apoptosis in human KMS-12-BM cells assessed as increase in cleaved caspase 3 levels at […] after 4 to 72 hrs by Western blot method; type: functional, cell-based
KMS-12-BM [37] = assay: Induction of apoptosis in human KMS-12-BM cells assessed as increase in cleaved caspase 7 levels at […] after 4 to 72 hrs by Western blot method; type: functional, cell-based
MDR1 = assay: Permeability in rat LLC-PK1 cells expressing MDR1

Voltage-gated inwardly rectifying potassium channel KCNH2, sequence (Q12809 whole entry): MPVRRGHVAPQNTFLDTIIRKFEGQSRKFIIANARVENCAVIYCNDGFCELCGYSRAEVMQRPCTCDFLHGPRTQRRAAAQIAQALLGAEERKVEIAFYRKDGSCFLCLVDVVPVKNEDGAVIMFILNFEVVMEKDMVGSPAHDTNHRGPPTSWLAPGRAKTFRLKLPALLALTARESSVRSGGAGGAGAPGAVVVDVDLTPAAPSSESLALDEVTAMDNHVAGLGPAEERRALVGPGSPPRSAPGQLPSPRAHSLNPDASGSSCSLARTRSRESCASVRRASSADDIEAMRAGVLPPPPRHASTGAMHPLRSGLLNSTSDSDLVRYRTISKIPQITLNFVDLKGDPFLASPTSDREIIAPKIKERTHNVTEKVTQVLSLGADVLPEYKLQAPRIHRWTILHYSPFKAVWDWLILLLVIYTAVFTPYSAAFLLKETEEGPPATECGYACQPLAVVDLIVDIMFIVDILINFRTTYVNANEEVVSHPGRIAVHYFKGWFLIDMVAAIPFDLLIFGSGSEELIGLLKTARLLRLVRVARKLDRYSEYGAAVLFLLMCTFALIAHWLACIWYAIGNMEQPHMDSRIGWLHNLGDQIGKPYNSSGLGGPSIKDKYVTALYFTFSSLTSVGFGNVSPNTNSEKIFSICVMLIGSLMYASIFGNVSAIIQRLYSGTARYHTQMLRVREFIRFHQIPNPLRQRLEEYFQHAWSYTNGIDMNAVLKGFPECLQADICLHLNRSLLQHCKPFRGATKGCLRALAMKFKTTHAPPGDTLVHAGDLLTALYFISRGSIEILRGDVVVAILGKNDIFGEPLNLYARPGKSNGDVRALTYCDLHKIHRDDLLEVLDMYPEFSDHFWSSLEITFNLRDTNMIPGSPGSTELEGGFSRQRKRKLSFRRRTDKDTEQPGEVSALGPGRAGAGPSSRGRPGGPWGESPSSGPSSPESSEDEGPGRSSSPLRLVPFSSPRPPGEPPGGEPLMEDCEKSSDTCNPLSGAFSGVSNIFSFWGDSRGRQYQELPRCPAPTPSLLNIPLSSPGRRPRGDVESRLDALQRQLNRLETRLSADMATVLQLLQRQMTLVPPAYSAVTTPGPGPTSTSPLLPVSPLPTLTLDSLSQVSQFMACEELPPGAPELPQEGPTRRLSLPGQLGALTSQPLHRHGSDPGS
Homeodomain-interacting protein kinase 3 (Homo sapiens), sequence (Q9H422 whole entry, looked up): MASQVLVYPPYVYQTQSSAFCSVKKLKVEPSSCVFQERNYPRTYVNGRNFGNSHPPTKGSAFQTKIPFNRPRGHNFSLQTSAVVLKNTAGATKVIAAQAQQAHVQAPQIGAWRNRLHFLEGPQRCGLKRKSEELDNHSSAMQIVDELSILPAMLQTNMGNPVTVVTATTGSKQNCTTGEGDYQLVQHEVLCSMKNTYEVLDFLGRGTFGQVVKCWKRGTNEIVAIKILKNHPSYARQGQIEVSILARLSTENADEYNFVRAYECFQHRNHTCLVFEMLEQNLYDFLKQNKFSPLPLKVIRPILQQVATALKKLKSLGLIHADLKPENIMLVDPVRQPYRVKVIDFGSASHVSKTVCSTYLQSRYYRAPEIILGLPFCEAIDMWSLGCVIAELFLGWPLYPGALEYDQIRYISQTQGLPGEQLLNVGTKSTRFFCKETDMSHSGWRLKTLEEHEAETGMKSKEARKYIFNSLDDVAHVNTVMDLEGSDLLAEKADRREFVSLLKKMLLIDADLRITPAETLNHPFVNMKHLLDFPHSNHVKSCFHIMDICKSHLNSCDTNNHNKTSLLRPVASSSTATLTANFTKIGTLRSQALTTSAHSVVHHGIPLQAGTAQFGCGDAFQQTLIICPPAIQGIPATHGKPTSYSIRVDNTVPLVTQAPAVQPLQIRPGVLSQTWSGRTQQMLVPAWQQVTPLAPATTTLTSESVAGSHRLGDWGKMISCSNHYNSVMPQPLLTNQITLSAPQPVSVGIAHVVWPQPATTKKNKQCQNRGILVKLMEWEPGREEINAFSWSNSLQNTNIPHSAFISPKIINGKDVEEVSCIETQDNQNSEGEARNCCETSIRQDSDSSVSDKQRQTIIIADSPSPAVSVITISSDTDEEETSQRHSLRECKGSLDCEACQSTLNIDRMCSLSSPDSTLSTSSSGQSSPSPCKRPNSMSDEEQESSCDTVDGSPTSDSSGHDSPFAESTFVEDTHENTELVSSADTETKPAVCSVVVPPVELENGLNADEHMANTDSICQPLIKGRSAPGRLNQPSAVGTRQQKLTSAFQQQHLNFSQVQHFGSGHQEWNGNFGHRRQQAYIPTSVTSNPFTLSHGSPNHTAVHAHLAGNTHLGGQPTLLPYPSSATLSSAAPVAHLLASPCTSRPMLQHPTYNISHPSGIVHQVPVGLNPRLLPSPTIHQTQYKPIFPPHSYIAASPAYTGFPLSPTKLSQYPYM
Serine/threonine-protein kinase TAO3 (Homo sapiens), sequence (Q9H2K8 whole entry): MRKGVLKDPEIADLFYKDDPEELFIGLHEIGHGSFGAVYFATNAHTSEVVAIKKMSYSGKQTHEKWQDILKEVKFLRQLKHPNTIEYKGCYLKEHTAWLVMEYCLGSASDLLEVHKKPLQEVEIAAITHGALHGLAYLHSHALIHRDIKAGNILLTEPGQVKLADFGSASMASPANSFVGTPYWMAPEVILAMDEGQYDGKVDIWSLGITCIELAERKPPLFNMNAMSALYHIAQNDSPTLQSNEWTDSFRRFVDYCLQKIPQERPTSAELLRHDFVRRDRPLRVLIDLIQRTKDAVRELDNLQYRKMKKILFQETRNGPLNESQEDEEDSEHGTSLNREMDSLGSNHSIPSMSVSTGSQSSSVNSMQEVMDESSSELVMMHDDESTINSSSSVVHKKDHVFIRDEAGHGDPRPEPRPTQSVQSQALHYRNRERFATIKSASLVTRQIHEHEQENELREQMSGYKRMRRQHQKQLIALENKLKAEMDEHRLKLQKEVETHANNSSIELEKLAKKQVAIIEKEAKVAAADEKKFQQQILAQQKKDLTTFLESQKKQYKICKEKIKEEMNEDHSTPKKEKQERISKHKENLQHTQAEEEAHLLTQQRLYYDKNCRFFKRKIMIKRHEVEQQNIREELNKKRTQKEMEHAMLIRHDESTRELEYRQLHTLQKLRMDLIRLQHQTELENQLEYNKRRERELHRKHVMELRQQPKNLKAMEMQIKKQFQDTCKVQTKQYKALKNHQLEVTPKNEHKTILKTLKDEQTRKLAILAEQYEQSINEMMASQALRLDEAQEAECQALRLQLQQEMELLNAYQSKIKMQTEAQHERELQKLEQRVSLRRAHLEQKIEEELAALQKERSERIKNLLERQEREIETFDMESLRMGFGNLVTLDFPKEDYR
Casein kinase II subunit alpha (Homo sapiens), sequence (P68400 whole entry, looked up): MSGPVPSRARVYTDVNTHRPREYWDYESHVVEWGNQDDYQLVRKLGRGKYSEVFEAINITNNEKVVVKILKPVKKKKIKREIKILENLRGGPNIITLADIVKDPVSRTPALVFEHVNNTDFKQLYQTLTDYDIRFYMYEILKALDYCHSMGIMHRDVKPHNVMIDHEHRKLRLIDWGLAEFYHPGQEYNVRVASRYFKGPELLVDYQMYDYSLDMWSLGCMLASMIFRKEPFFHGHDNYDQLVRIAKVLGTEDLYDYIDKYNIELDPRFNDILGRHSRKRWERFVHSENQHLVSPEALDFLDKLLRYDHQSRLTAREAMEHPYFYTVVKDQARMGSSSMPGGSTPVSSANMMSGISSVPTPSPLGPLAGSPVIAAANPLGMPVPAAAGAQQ
Serine/threonine-protein kinase VRK2 (Homo sapiens), sequence (Q86Y07 whole entry): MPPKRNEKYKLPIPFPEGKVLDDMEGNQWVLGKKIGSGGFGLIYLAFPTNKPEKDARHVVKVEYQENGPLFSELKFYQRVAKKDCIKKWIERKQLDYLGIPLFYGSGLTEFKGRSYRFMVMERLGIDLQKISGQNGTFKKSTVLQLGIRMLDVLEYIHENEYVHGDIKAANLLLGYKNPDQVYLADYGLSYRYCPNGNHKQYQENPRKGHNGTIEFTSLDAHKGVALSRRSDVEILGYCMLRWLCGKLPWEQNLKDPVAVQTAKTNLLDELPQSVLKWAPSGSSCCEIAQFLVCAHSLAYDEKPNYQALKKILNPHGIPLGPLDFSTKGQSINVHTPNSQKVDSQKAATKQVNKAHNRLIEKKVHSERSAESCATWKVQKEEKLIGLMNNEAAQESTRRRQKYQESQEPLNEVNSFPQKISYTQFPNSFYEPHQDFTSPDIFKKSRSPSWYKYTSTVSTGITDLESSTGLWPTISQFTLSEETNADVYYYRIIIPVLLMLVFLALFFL
Phosphatidylinositol 4-phosphate 5-kinase type-1 gamma (Homo sapiens), sequence (O60331 whole entry): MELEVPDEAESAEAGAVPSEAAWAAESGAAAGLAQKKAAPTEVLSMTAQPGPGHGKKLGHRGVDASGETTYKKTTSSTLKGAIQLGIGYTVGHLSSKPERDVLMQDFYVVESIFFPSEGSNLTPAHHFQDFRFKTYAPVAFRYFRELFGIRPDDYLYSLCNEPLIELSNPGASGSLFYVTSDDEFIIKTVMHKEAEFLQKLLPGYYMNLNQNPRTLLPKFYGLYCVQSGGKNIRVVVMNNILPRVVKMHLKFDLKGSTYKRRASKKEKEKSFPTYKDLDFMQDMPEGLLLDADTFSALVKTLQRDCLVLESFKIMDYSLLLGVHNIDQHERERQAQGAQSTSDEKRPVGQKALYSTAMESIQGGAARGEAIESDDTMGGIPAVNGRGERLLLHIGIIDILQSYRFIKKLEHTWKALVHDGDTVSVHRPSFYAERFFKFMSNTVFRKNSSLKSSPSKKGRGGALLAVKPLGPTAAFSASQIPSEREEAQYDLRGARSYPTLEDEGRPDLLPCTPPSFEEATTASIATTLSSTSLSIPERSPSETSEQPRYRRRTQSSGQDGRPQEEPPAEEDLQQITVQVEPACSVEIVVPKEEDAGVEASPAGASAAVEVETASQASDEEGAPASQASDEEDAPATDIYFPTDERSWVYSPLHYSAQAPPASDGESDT

**Q.** With `C[C@@H]1C[C@H](N)CN(c2ccncc2Nc2ncc3ccc(-c4c(F)cccc4F)nn23)C1` as the compound, how does the microsomal CLint at 1 µM [1] read?
**A.** > 399 µL/min/mg

**Q.** And the microsomal CLint at 1 µM [2]?
**A.** 69 µL/min/mg

**Q.** What about the CL [3] of the same compound?
**A.** 1.4 L/h/kg

**Q.** And the Vd [4]?
**A.** 7.3 L/kg

**Q.** What about the AUC [5] of the same compound?
**A.** 3.5 µM·h

**Q.** What about the IC50 [6] of the same compound?
**A.** 1000 nM

**Q.** And the solubility [7]?
**A.** 200 µg/mL (≈ 459 µM)

**Q.** And the solubility [8]?
**A.** 180 µg/mL (≈ 413 µM)

**Q.** What about the solubility [9] of the same compound?
**A.** 150 µg/mL (≈ 344 µM)

**Q.** What about the Activity [10] of the same compound?
**A.** 4.2%

**Q.** And the Activity (Homo sapiens)?
**A.** 3.4%

**Q.** And the Activity [11]?
**A.** 0.65%

**Q.** What about the Activity [12] of the same compound?
**A.** 1.4%

**Q.** And the Activity [13]?
**A.** 1.8%

**Q.** And the Activity [14]?
**A.** 1.2%

**Q.** What about the Activity [15] of the same compound?
**A.** 7%

**Q.** What about the Activity [16] of the same compound?
**A.** 0.6%

**Q.** What about the Activity [17] of the same compound?
**A.** 7.8%

**Q.** And the Activity [18]?
**A.** 0.4%

**Q.** What about the Activity [19] of the same compound?
**A.** 9.2%

**Q.** What about the IC50 [20] of the same compound?
**A.** 100 nM

**Q.** What about the IC50 [21] of the same compound?
**A.** 162 nM

**Q.** And the IC50 [22]?
**A.** 228 nM

**Q.** What about the IC50 [23] of the same compound?
**A.** 332 nM

**Q.** What about the IC50 [24] of the same compound?
**A.** 332 nM

**Q.** What about the IC50 [25] of the same compound?
**A.** 337 nM

**Q.** And the IC50 [26]?
**A.** 361 nM

**Q.** And the IC50 [27]?
**A.** 375 nM

**Q.** What about the IC50 [28] of the same compound?
**A.** 393 nM

**Q.** What about the IC50 [29] of the same compound?
**A.** 457 nM

**Q.** What about the IC50 [30] of the same compound?
**A.** 2120 nM

**Q.** And the IC50 [31]?
**A.** 4.38 µM

**Q.** What about the Activity [32] of the same compound?
**A.** Active

**Q.** And the Activity [33]?
**A.** Active

**Q.** What about the Activity [34] of the same compound?
**A.** Active

**Q.** And the Activity (KMS-12-BM [35])?
**A.** Active

**Q.** And the Activity (KMS-12-BM [36])?
**A.** Active

**Q.** And the Activity (KMS-12-BM [37])?
**A.** Active

**Q.** What about the Papp (MDR1) of the same compound?
**A.** 4.5 ×10⁻⁶ cm/s
